The text below walks through data of ChEMBL document CHEMBL1137398, “Synthesis and immunobiological activity of an original series of acyclic lipid a mimics based on a pseudodipeptide backbone” (J Med Chem, 2006).

≈ marks a conversion by molar mass, not a printed value. Calls of active or inactive are those of the source. No cut-off for these calls is given here.

As a reminder, the EC50 is the concentration needed to bring the measured effect to its halfway point. Lower therefore signals greater potency.

The subject of data set [1] is PBMC. Put plainly: Antagonist effect on LPS-induced IL6 production in human PBMC at 2 ug/mL. The data set is classed as functional, cell-based. In short, it runs like this: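 Human PBMC from healthy donor buffy coat, isolated on Ficoll (1.077 g/mL). Cultured at 1 × 10⁶ viable cells/well in RPMI-1640 with 10% FCS, penicillin/streptomycin and L-glutamine. Pre-incubated 90 min at 37 °C, 5% CO₂ with compound at final 0.02, 0.2, 2 or 20 µg/mL. E. coli LPS (055:B5) then added at 0.01 µg/mL. After 24 h, supernatant IL-6 measured by ELISA.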

Data set [2] concerns Limulus. The experiment in a line: Endotoxicity against horseshoe crab blood at 0.1 mg/mL by LAL chromogenic assay. The data set is classed as toxicity, organism-based. Conditions: limulus polyphemus. In short, it runs like this:
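LAL chromogenic endotoxin assay with compound at 0.1 mg/mL. Average of three independent experiments.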

In data set [3] the test system is Macrophage. The experiment in a line: Induction of NO production in murine macrophage. It is filed as functional, cell-based. Conditions: Mus musculus. In short, it runs like this: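 Bone-marrow macrophages from six-week-old male C57BL/6 mice, differentiated 8 d in DMEM with 20% horse serum and 30% L929 supernatant. Then set to 700 000 cells/mL in DMEM with 5% FCS. Serially diluted compounds were incubated with cells in triplicate for 22 h at 37 °C, 8% CO₂. Supernatant nitrite measured by Griess reaction at 562 nm (reference 690 nm) against a standard curve. Reported as mean ± SD dose-response.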

The subject of data set [4] is Oryctolagus cuniculus. Put plainly: Induction of pyrogenicity in rabbit assessed as increase in temperature at 0.01 mg/kg, iv. It is filed as functional, organism-based. Details: dose 0.01 mg/kg. In short, it runs like this: (§1)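 Rabbit pyrogenicity test, iv injection, with water as control. Read-out is the summed temperature rise in three rabbits (°C), scored pass, inconclusive or fail.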

Data set [5] concerns Oryctolagus cuniculus. Put plainly: Induction of pyrogenicity in rabbit assessed as increase in temperature at 0.001 mg/kg, iv. It is filed as functional, organism-based. More on the design: dose 0.001 mg/kg. In short, it runs like this: as §1
The test system of data set [6] is PBMC. Put plainly: Induction of IL6 production in human PBMC at 20 ug/ml relative to LPS. It is filed as functional, cell-based. In short, it runs like this: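 Human PBMC isolated on Ficoll from donor buffy coat. Cultured at 1 × 10⁶ viable cells/well in RPMI-1640 with 10% FCS and antibiotics. Incubated at 37 °C, 5% CO₂ with compound at final 20 µg/mL. Controls were medium alone and E. coli LPS (055:B5). Supernatant harvested at 24 h and IL-6 measured by ELISA; detection limit 10 pg/mL.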

The test system of data set [7] is Oryctolagus cuniculus. The experiment in a line: Induction of pyrogenicity in rabbit assessed as increase in temperature at 0.1 mg/kg, iv. It is filed as functional, organism-based. Details: dose 0.1 mg/kg. In short, it runs like this:
as §1

As for `CCCCCCCCCCCC(=O)O[C@H](CCCCCCCCCCC)CC(=O)N[C@@H](CCOP(=O)(O)O)C(=O)NCCC[C@H](CO)NC(=O)C[C@H](O)CCCCCCCCCCC`, the outcome in data set [1] was inactive. In data set [2], this compound gave an Activity of 9320 EU/ml. In data set [3], this compound returned an EC50 of 6.86 µg/mL (≈ 7.34 µM).
`CCCCCCCCCCCC(=O)O[C@H](CCCCCCCCCCC)CC(=O)NC(CCOP(=O)(O)O)C(=O)NCCC[C@H](COP(=O)(O)O)NC(=O)C[C@H](O)CCCCCCCCCCC` (mixture of isomers): the result in data set [1] was Active. For the same compound, the result in data set [4], in data set [5] and in data set [6] was inactive. Also, in data set [2], the Activity is reported as 874 EU/ml. This compound also displayed an EC50 in data set [3] of 0.083 µg/mL.
In data set [3], `CCCCCCCCCCCC(=O)O[C@H](CCCCCCCCCCC)CC(=O)N[C@H]1[C@H](OC[C@H]2O[C@H](OP(=O)(O)O)[C@H](NC(=O)C[C@H](O)CCCCCCCCCCC)[C@@H](O)[C@@H]2O)O[C@H](CO)[C@@H](OP(=O)(O)O)[C@@H]1O` [DEFOSLIMOD] returned an EC50 of 0.025 µg/mL (≈ 0.022 µM).
In the case of `CCCCCCCCCCCC(=O)O[C@H](CCCCCCCCCCC)CC(=O)N[C@@H](CCOP(=O)(O)O)C(=O)NCCC[C@H](COP(=O)(O)O)NC(=O)C[C@H](O)CCCCCCCCCCC`, in data set [1], the result was Active. In data set [2], this compound yielded an Activity of 240 EU/ml. Moreover, the outcome in data set [6] was inactive. For the same compound, a half-maximal response in data set [3] (EC50) required 0.15 µg/mL (≈ 0.148 µM).
Consider `CCCCCCCCCCCC(=O)O[C@H](CCCCCCCCCCC)CC(=O)N[C@H](CCOP(=O)(O)O)C(=O)NCCC[C@H](CO)NC(=O)C[C@H](O)CCCCCCCCCCC`, for which the outcome in data set [1] was inactive. This compound showed an Activity in data set [2] of 14257 EU/ml. In data set [3], this compound registered an EC50 of 1.85 µg/mL (≈ 1.98 µM).
For `CCCCCCCCCCCC(=O)O[C@H](CCCCCCCCCCC)CC(=O)NC(CCOP(=O)(O)O)C(=O)NCCC[C@H](CO)NC(=O)C[C@H](O)CCCCCCCCCCC` (mixture of isomers), the result in data set [1], in data set [4] and in data set [5] was inactive. The Activity in data set [2] amounted to 16238 EU/ml. This compound yielded an EC50 in data set [3] of 3.53 µg/mL. The result in data set [7] was Active.
As for `CCCCCCCCCCCC(=O)O[C@H](CCCCCCCCCCC)CC(=O)N[C@H](CCOP(=O)(O)O)C(=O)NCCC[C@H](COP(=O)(O)O)NC(=O)C[C@H](O)CCCCCCCCCCC`, the outcome in data set [1] was Active. This compound also returned an Activity in data set [2] of 1072 EU/ml. Further, the outcome in data set [6] was inactive. In data set [3], a half-maximal response (EC50) required 0.55 µg/mL (≈ 0.542 µM).
